Measurements: ChEMBL document CHEMBL1821679, “Targeting the heat shock protein 90 dimer with dimeric inhibitors” (J Med Chem, 2011)
Calls of active or inactive are those of the source. The rule behind the calls is not given here.

Key:
[1] = system: SK-BR-3; test: Antiproliferative activity against human SKBR3 cells after 72 hrs by MTS/PMS assay; type: functional, cell-based; conditions: SK-BR-3, 72 h
In short: (§1)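 Cells grown in medium with non-essential amino acids, 2 mM L-glutamine, streptomycin, penicillin and 10% FBS at 37 °C, 5% CO2; seeded 2000/well, attached overnight. Test agent added over a concentration range in DMSO (1% final), 72 h exposure. Viable cells counted by MTS/PMS read-out against 1% DMSO wells as 100% proliferation. IC50 taken as mean ± SD of at least two separate experiments, each in triplicate.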

[2] = system: MCF7; test: Antiproliferative activity against human MCF7 cells after 72 hrs by MTS/PMS assay; type: functional, cell-based; conditions: MCF7, 72 h; in short: as §1
[3] = Antiproliferative activity against human PC3MM2 cells after 72 hrs by MTS/PMS assay; type: functional, cell-based; conditions: PC3MM2, 72 h; in short: as §1
[4] = system: A549; test: Antiproliferative activity against human A549 cells after 72 hrs by MTS/PMS assay; type: functional, cell-based; conditions: A549, 72 h; in short: as §1
[5] = system: HT-29; test: Antiproliferative activity against human HT-29 cells after 72 hrs by MTS/PMS assay; type: functional, cell-based; conditions: HT-29, 72 h; in short: as §1
[6] = target: T1, Heat shock protein HSP90 (Homo sapiens) (UniProt P07900+P08238); test: Inhibition of Hsp90 in human MCF7 cells assessed as induction of Her2 degradation at 5 fold IC50 after 24 hrs by Western blot method; type: cell-based
In short: (§2)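 MCF-7 cells treated 24 h with compound in DMSO (1% final); geldanamycin 500 nM served as positive control and DMSO as vehicle control. Cells harvested in cold PBS and lysed 1 h on ice in RIPA with 1 mM PMSF, 2 mM orthovanadate and protease inhibitors. Lysates clarified 14,000g, 15 min, 4 °C. Protein (20 µg, BCA) resolved under reducing conditions and blotted on PVDF for Her2, Raf and Akt, with actin as loading control. Detection by HRP secondary antibody and chemiluminescence.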

[7] = target: T1, Heat shock protein HSP90 (Homo sapiens); test: Inhibition of Hsp90 in human MCF7 cells assessed as induction of Her2 degradation at 0.5 fold IC50 after 24 hrs by Western blot method; type: cell-based; in short: as §2
[8] = target: T1, Heat shock protein HSP90 (Homo sapiens); test: Inhibition of Hsp90 in human MCF7 cells assessed as induction of Raf degradation at 5 fold IC50 after 24 hrs by Western blot method; type: cell-based; in short: as §2
[9] = target: T1, Heat shock protein HSP90 (Homo sapiens); test: Inhibition of Hsp90 in human MCF7 cells assessed as induction of Raf degradation at 0.5 fold IC50 after 24 hrs by Western blot method; type: cell-based; in short: as §2
[10] = target: T1, Heat shock protein HSP90 (Homo sapiens); test: Inhibition of Hsp90 in human MCF7 cells assessed as induction of Akt degradation at 5 fold IC50 after 24 hrs by Western blot method; type: cell-based; in short: as §2
[11] = target: T1, Heat shock protein HSP90 (Homo sapiens); test: Inhibition of Hsp90 in human MCF7 cells assessed as induction of Akt degradation at 0.5 fold IC50 after 24 hrs by Western blot method; type: cell-based; in short: as §2

IC50 [1] [nM] | IC50 [2] [nM] | IC50 [4] [nM] | IC50 [5] [nM] | inhibition [6] | inhibition [7] | inhibition [8] | inhibition [9] | inhibition [10] | inhibition [11] | Compound | IC50 [3] [nM]
1950 | 1850 | 28900 | 11700 |  |  |  |  |  |  | COc1cc(C(=O)Nc2cc3ccc(O[C@@H]4OC(C)(C)[C@H](OC)[C@@H](O)[C@H]4O)c(C)c3oc2=O)cc(-c2cc(OC)cc(C(=O)Nc3cc4ccc(O[C@@H]5OC(C)(C)[C@H](OC)[C@@H](O)[C@H]5O)c(C)c4oc3=O)c2)c1 | 12500
1500 | 3900 |  |  |  |  |  |  |  |  | CO[C@H]1[C@H](O)[C@H](O)[C@@H](Oc2ccc3cc(NC(=O)CC/C=C/CCC(=O)Nc4cc5ccc(O[C@H]6OC(C)(C)[C@@H](OC)[C@H](O)[C@@H]6O)c(C)c5oc4=O)c(=O)oc3c2C)OC1(C)C | 
4100 | 2610 |  |  |  |  |  |  |  |  | COc1cc2cc(NC(=O)CC/C=C/CCC(=O)Nc3cc4cc(OC)c(O[C@H]5OC(C)(C)[C@@H](OC)[C@H](O)[C@@H]5O)c(C)c4oc3=O)c(=O)oc2c(C)c1O[C@H]1OC(C)(C)[C@@H](OC)[C@H](O)[C@@H]1O | 
11800 | > 100000 |  |  |  |  |  |  |  |  | COc1ccc(C(=O)Nc2cc3ccc(OC(C)=O)c(C)c3oc2=O)cc1-c1cc(C(=O)Nc2cc3ccc(OC(C)=O)c(C)c3oc2=O)ccc1OC | 
1260 | 2460 |  |  |  |  |  |  |  |  | Cc1c(OC2CCN(C)CC2)ccc2cc(NC(=O)CCCCC(=O)Nc3cc4ccc(OC5CCN(C)CC5)c(C)c4oc3=O)c(=O)oc12 | 
52000 | > 100000 |  |  |  |  |  |  |  |  | COc1c(O[C@H]2OC(C)(C)[C@@H](OC)[C@H](O)[C@@H]2O)ccc2cc(NC(=O)CC/C=C/CCC(=O)Nc3cc4ccc(O[C@H]5OC(C)(C)[C@@H](OC)[C@H](O)[C@@H]5O)c(OC)c4oc3=O)c(=O)oc12 | 
460 | 840 | 19400 | 12200 | inactive | inactive | inactive | inactive | inactive | inactive | Cc1c(OCCCN(C)C)ccc2cc(NC(=O)C/C=C/CC(=O)Nc3cc4ccc(OCCCN(C)C)c(C)c4oc3=O)c(=O)oc12 | 15200
110 | 720 |  |  | Active | Active | Active | Active | Active | Active | COc1ccc(C(=O)Nc2cc3cc(OC)c(O[C@@H]4OC(C)(C)[C@H](OC)[C@@H](O)[C@H]4O)c(C)c3oc2=O)cc1-c1cc(C(=O)Nc2cc3cc(OC)c(O[C@@H]4OC(C)(C)[C@H](OC)[C@@H](O)[C@H]4O)c(C)c3oc2=O)ccc1OC | 
890 | 630 | 220 | 240 | inactive | inactive | Active | Active | Active | Active | Cc1c(OC2CCN(C)CC2)ccc2cc(NC(=O)CCC/C=C/CCCC(=O)Nc3cc4ccc(OC5CCN(C)CC5)c(C)c4oc3=O)c(=O)oc12 | 440
2840 | 3680 | 13200 | 3900 |  |  |  |  |  |  | Cc1c(OC2CCN(C)CC2)ccc2cc(NC(=O)CCCCCCCCC(=O)Nc3cc4ccc(OC5CCN(C)CC5)c(C)c4oc3=O)c(=O)oc12 | 10200
1190 | 2820 | 30400 | 26300 |  |  |  |  |  |  | Cc1c(OC2CCN(C)CC2)ccc2cc(NC(=O)CCCCCCC(=O)Nc3cc4ccc(OC5CCN(C)CC5)c(C)c4oc3=O)c(=O)oc12 | 13800
860 | 1260 |  |  |  |  |  |  |  |  | CO[C@@H]1[C@@H](O)[C@@H](O)[C@H](Oc2ccc3cc(NC(=O)c4cccc(-c5cccc(C(=O)Nc6cc7ccc(O[C@@H]8OC(C)(C)[C@H](OC)[C@@H](O)[C@H]8O)c(C)c7oc6=O)c5)c4)c(=O)oc3c2C)OC1(C)C | 
9500 | 11700 | 93400 | 62700 |  |  |  |  |  |  | COc1ccc(C(=O)Nc2cc3ccc(OCCCN(C)C)c(C)c3oc2=O)cc1-c1cc(C(=O)Nc2cc3ccc(OCCCN(C)C)c(C)c3oc2=O)ccc1OC | 52300
220 | 310 | 37700 |  | Active | Active | Active | Active | Active | Active | COc1cc2cc(NC(=O)CCC/C=C/CCCC(=O)Nc3cc4cc(OC)c(OC5CCN(C)CC5)c(C)c4oc3=O)c(=O)oc2c(C)c1OC1CCN(C)CC1 | 380
> 100000 | 49900 | 77600 |  |  |  |  |  |  |  | Cc1c(OC2CCN(C)CC2)ccc2cc(NC(=O)CC/C=C\CCC(=O)Nc3cc4ccc(OC5CCN(C)CC5)c(C)c4oc3=O)c(=O)oc12 | 32900
710 | 1460 |  |  | Active | Active | Active | Active | Active | Active | COc1c(OC2CCN(C)CC2)ccc2cc(NC(=O)C/C=C/CC(=O)Nc3cc4ccc(OC5CCN(C)CC5)c(OC)c4oc3=O)c(=O)oc12 | 8630
1100 | 1310 | 1440 |  | Active | Active | Active | Active | Active | Active | COc1cc2cc(NC(=O)CC/C=C/CCC(=O)Nc3cc4cc(OC)c(OC5CCN(C)CC5)c(C)c4oc3=O)c(=O)oc2c(C)c1OC1CCN(C)CC1 | 4860
28500 | 38000 |  |  |  |  |  |  |  |  | COc1cc(C(=O)Nc2cc3ccc(O[C@@H]4OC(C)(C)[C@H](OC)[C@@H](O)[C@H]4O)c(C)c3oc2=O)cc(-c2cc(C(=O)Nc3cc4ccc(O[C@@H]5OC(C)(C)[C@H](OC)[C@@H](O)[C@H]5O)c(C)c4oc3=O)ccc2OC)c1 | 
4980 | 14200 |  |  |  |  |  |  |  |  | COc1ccc(C(=O)Nc2cc3ccc(OC4CCN(C)CC4)c(C)c3oc2=O)cc1-c1cc(C(=O)Nc2cc3ccc(OC4CCN(C)CC4)c(C)c3oc2=O)ccc1OC | 
> 100000 | > 100000 |  |  |  |  |  |  |  |  | COc1c(O[C@H]2OC(C)(C)[C@@H](OC)[C@H](O)[C@@H]2O)ccc2cc(NC(=O)C/C=C/CC(=O)Nc3cc4ccc(O[C@H]5OC(C)(C)[C@@H](OC)[C@H](O)[C@@H]5O)c(OC)c4oc3=O)c(=O)oc12 | 
> 100000 | 53100 |  |  |  |  |  |  |  |  | CO[C@H]1[C@H](O)[C@H](O)[C@@H](Oc2ccc3cc(NC(=O)C/C=C/CC(=O)Nc4cc5ccc(O[C@H]6OC(C)(C)[C@@H](OC)[C@H](O)[C@@H]6O)c(C)c5oc4=O)c(=O)oc3c2C)OC1(C)C | 
370 | 880 | 1210 |  | Active | Active | Active | Active | Active | Active | COc1c(OC2CCN(C)CC2)ccc2cc(NC(=O)CCC/C=C/CCCC(=O)Nc3cc4ccc(OC5CCN(C)CC5)c(OC)c4oc3=O)c(=O)oc12 | 50
270 | 560 | 1250 |  | Active | Active | Active | Active | Active | Active | COc1cc2cc(NC(=O)C/C=C/CC(=O)Nc3cc4cc(OC)c(OC5CCN(C)CC5)c(C)c4oc3=O)c(=O)oc2c(C)c1OC1CCN(C)CC1 | 170
2220 | 1120 | 1220 |  | inactive | inactive | inactive | inactive | inactive | inactive | COc1c(OC2CCN(C)CC2)ccc2cc(NC(=O)CC/C=C/CCC(=O)Nc3cc4ccc(OC5CCN(C)CC5)c(OC)c4oc3=O)c(=O)oc12 | 60
510 | 730 |  |  |  |  |  |  |  |  | Cc1c(OC2CCN(C)CC2)ccc2cc(NC(=O)CCCC/C=C/CCCCC(=O)Nc3cc4ccc(OC5CCN(C)CC5)c(C)c4oc3=O)c(=O)oc12 | 
106000 | 168000 |  |  |  |  |  |  |  |  | COc1cc2cc(NC(=O)C/C=C/CC(=O)Nc3cc4cc(OC)c(O[C@H]5OC(C)(C)[C@@H](OC)[C@H](O)[C@@H]5O)c(C)c4oc3=O)c(=O)oc2c(C)c1O[C@H]1OC(C)(C)[C@@H](OC)[C@H](O)[C@@H]1O | 

Compound | IC50 [1] [nM] | IC50 [2] [nM] | IC50 [4] [nM] | IC50 [5] [nM] | inhibition [6] | inhibition [7] | inhibition [8] | inhibition [9] | inhibition [10] | inhibition [11] | IC50 [3] [nM]
CO[C@H]1[C@H](OC(=O)c2ccc(C)[nH]2)[C@H](O)[C@@H](Oc2ccc3c(O)c(NC(=O)c4c[nH]c(C(=O)Nc5c(O)c6ccc(O[C@H]7OC(C)(C)[C@@H](OC)[C@H](OC(=O)c8ccc(C)[nH]8)[C@@H]7O)c(C)c6oc5=O)c4C)c(=O)oc3c2C)OC1(C)C [COUMERMYCIN A1] | 5000 | 8800 |  |  |  |  |  |  |  |  | 
